According to ChEMBL document CHEMBL4342473, “Lead Optimization of Benzoxazolone Carboxamides as Orally Bioavailable and CNS Penetrant Acid Ceramidase Inhibitors” (J Med Chem, 2020):
Activity calls are given as the source filed them. The calls are words filed in the database; no cut-off is given here.

Columns and labels:
[1] = Half life in mouse liver microsomes at 4.6 uM preincubated for 15 mins followed by NADPH addition and measured up to 60 mins by LC-MS/MS analysis; type: ADME, Microsome
How it was run: (§1)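 Mouse liver microsome stability; half-life and % parent remaining at 60 min; mean of at least two independent experiments, each in two technical replicates.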

[2] = Microsomal stability in mouse liver microsomes assessed as parent compound remaining at 4.6 uM preincubated for 15 mins followed by NADPH addition and measured after 60 mins by LC-MS/MS analysis; type: ADME, Microsome; details: read-out: Stability; how it was run: as §1
[3] = target: T1, Acid ceramidase (Homo sapiens) (UniProt Q13510); assay: Inhibition of human acid ceramidase expressed in HEK293 cells at 10 uM using Rbm14-12 as substrate preincubated for 10 mins followed by substrate addition and measured after 3 hrs by fluorescence assay; type: cell-based
T1 sequence (whole entry): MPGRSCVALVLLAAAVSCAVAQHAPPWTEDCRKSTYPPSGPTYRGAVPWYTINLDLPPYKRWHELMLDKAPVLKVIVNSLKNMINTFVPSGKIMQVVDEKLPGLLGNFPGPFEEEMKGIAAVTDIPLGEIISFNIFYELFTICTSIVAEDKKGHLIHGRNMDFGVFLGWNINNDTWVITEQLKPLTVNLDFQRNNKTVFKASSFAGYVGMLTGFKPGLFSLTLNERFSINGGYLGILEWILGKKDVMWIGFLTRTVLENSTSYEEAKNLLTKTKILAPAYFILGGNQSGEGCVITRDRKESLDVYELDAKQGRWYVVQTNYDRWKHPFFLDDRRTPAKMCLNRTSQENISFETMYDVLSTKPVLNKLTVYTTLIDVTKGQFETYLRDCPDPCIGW

[4] = target: T1, Acid ceramidase (Homo sapiens); assay: Inhibition of human acid ceramidase expressed in HEK293 cells at 1 uM using Rbm14-12 as substrate preincubated for 10 mins followed by substrate addition and measured after 3 hrs by fluorescence assay; type: cell-based
[5] = target: T1, Acid ceramidase (Homo sapiens); assay: Inhibition of human acid ceramidase expressed in HEK293 cells up to 10 uM using Rbm14-12 as substrate preincubated for 10 mins followed by substrate addition and measured after 3 hrs by fluorescence assay; type: cell-based

Q: Which half-life at 4.6 µM [1] does the source give for `O=C(NCCCCc1ccccc1)n1c2c(oc1=O)CCNC2` here?
A: < 15 min

Q: For `O=C(NCCCCc1ccccc1)n1c2c(oc1=O)CNCC2`, which half-life at 4.6 µM [1] is on record?
A: < 15 min

Q: For `CCCCCNC(=O)n1c(=O)oc2cc(C3CCN(C)CC3)ccc21`, which remaining at 1 h, 4.6 µM [2] is on record?
A: 60%

Q: With `CN1CCC(c2ccc3[nH]c(=O)oc3c2)CC1` as the molecule, how does the inhibition [3] read?
A: inactive

Q: And the inhibition [4]?
A: inactive

Q: With `O=C1C(=O)N(C(=O)NCCCCc2ccccc2)c2ccccc21` as the molecule, how does the inhibition [5] read?
A: inactive

Q: Which inhibition [5] does the source give for `O=C1Cc2ccccc2N1C(=O)NCCCCc1ccccc1` here?
A: inactive
